Measurements as given in ChEMBL document CHEMBL4043181, “A new chemotype inhibitor for the human organic cation transporter 3 (hOCT3)” (Bioorg Med Chem Lett, 2017).

Tests used:
[1] = molecular target: T1, Solute carrier family 22 member 3 (Homo sapiens, UniProt O75751); assay: Competitive inhibition of human OCT3 expressed in HEK293 cells up to 25 uM in presence of varying concentration of MPP+ by Lineweaver-Burk plot analysis; format: cell-based
T1 sequence (O75751 whole entry): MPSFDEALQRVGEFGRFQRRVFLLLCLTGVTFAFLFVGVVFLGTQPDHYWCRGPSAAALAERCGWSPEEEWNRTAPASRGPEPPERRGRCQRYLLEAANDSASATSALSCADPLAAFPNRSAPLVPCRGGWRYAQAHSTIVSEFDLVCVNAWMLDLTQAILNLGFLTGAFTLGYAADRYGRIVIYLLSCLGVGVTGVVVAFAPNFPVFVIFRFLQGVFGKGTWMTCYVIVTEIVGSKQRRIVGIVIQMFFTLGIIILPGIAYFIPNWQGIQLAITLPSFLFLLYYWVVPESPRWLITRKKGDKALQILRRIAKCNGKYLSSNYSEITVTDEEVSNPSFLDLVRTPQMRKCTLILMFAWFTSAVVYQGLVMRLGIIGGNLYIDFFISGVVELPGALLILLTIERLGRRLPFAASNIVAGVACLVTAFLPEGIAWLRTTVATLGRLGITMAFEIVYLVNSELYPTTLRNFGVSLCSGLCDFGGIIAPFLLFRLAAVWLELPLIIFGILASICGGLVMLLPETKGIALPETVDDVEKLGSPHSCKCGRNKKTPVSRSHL
Outline: (§1)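 HEK293 cells stably expressing hOCT3; 1 min cellular accumulation of MPP+ (1-150 μM) with or without inhibitor at two concentrations. Uptake corrected for background in non-transporter-expressing control cells. Saturation curves fitted by nonlinear regression to a mixed-model inhibition equation to define mode of inhibition; Lineweaver-Burk transforms used for display.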

[2] = species: Homo sapiens; assay: Selectivity ratio of IC50 for human OCT2 expressed in HEK293 cells to IC50 for human OCT3 expressed in HEK293 cells; format: cell-based
[3] = molecular target: T1, Solute carrier family 22 member 3; assay: Inhibition of human OCT3 expressed in HEK293 cells assessed as decrease in uptake of substrate [3H]MPP+ after 1 min by liquid scintillation counting method; format: cell-based
Outline: (§2)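 Stably transfected HEK293 cells expressing hOCT1, hOCT2 or hOCT3; 1 min uptake of [3H]MPP+ (1 μM) measured across inhibitor concentrations 10^-8 to 10^-2.5 M. Signal corrected for nonspecific background in empty-vector control cells; data as mean ± SD; IC50 obtained by nonlinear regression.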

[4] = molecular target: T2, Solute carrier family 22 member 2 (Homo sapiens, UniProt O15244); assay: Inhibition of human OCT2 expressed in HEK293 cells assessed as decrease in uptake of substrate [3H]MPP+ after 1 min by liquid scintillation counting method; format: cell-based; outline: as §2
T2 sequence (O15244 whole entry): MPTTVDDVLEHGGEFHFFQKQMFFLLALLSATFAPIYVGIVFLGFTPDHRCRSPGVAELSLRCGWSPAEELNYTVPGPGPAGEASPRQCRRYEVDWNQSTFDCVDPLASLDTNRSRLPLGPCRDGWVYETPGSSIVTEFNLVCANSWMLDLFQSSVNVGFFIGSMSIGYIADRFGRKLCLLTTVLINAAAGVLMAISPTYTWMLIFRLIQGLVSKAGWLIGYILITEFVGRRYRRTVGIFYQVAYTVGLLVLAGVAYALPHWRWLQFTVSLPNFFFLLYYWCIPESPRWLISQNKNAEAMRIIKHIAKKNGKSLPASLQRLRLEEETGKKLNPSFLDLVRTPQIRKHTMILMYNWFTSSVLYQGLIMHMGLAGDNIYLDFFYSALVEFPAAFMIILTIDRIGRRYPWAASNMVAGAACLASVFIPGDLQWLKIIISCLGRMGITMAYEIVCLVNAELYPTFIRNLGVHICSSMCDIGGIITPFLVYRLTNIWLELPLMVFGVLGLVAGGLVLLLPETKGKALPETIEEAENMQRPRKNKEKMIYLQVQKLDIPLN

[5] = species: Homo sapiens; assay: Selectivity ratio of IC50 for human OCT1 expressed in HEK293 cells to IC50 for human OCT3 expressed in HEK293 cells; format: cell-based
[6] = molecular target: T3, Solute carrier family 22 member 1 (Homo sapiens, UniProt O15245); assay: Inhibition of human OCT1 expressed in HEK293 cells assessed as decrease in uptake of substrate [3H]MPP+ after 1 min by liquid scintillation counting method; format: cell-based; outline: as §2
T3 sequence (O15245 whole entry): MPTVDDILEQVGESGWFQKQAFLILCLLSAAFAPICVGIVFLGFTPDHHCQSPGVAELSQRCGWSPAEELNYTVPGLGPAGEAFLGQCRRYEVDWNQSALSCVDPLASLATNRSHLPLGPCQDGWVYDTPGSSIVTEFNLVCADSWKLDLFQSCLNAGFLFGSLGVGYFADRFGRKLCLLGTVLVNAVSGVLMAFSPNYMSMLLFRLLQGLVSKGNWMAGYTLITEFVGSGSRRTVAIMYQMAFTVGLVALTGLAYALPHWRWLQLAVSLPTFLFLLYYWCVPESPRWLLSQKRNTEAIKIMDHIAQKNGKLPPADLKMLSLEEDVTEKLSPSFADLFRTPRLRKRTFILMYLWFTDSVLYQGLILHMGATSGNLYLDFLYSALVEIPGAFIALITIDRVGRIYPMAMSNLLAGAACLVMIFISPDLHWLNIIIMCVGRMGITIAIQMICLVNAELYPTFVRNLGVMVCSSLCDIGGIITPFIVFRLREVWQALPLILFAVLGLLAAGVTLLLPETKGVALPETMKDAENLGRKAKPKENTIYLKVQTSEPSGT

[7] = molecular target: T1, Solute carrier family 22 member 3; assay: Competitive inhibition of human OCT3 expressed in HEK293 cells up to 10 uM in presence of varying concentration of MPP+ by Lineweaver-Burk plot analysis; format: cell-based; outline: as §1
[8] = molecular target: T1, Solute carrier family 22 member 3; assay: Inhibition of OCT3 (unknown origin)
[9] = molecular target: T1, Solute carrier family 22 member 3; assay: Competitive inhibition of human OCT3 expressed in HEK293 cells in presence of varying concentration of MPP+ by Lineweaver-Burk plot analysis; format: cell-based; outline: as §1

Row | inhibition (INH) [1] | IC50 [3] | IC50 [4] | IC50 [6] | inhibition (INH) [7] | IC50 [8] | inhibition (INH) [9] | Structure (SMILES) | Ratio IC50 [2] | Ratio IC50 [5]
1 | – | 4.8 µM | 11.3 µM | 6.3 µM | – | – | – | N=C(N)Nc1ccc(Br)cc1 | < 5 | < 5
2 | – | 1.5 µM | 4.4 µM | 2.4 µM | – | – | – | NC(N)=Nc1ccc(I)cc1 | < 5 | < 5
3 | – | 2.2 µM | 8.3 µM | 0.9 µM | Active | – | – | CC(C)(C)c1ccc(N=C(N)N)cc1 | < 5 | < 5
4 | – | 27.8 µM | 48.3 µM | 22.6 µM | – | – | – | N=C(N)Nc1ccc(F)cc1 | < 5 | < 5
5 | – | 4.6 µM | 9.3 µM | 10 µM | – | – | – | Cc1ccc(NC(=N)N)cc1 | < 5 | < 5
6 | – | 7.6 µM | 60.5 µM | 13.7 µM | – | – | – | NC(N)=Nc1cccc(Cl)c1 | – | –

Continued, compound first:

Row | Structure (SMILES) | inhibition (INH) [1] | IC50 [3] | IC50 [4] | IC50 [6] | inhibition (INH) [7] | IC50 [8] | inhibition (INH) [9] | Ratio IC50 [2] | Ratio IC50 [5]
7 | N=C(N)Nc1ccc(Cl)cc1 | Active | 2.8 µM | 18.9 µM | 10 µM | – | – | – | 6 | < 5
8 | N=C(N)N [GUANIDINE] | – | – | – | – | – | 2200 to 6200 µM | – | – | –
9 | N=C(N)Nc1ccc(Cc2ccccc2)cc1 | – | 452 µM | 96.2 µM | 762 µM | – | – | – | < 5 | < 5
10 | C=C[C@H]1C[N@@]2CC[C@H]1C[C@H]2[C@H](O)c1ccnc2ccc(OC)cc12 [QUININE] | – | – | – | – | – | – | Active | – | –
11 | N=C(N)Nc1ccccc1 [PHENYLGUANIDINE] | – | 99.8 µM | 89 µM | 41.1 µM | – | – | – | < 5 | < 5
12 | N=C(N)Nc1cccc(Cl)c1 | – | – | – | – | – | – | – | 8 | < 5
